Key:
[1] = test system: T47D; experiment: Growth inhibition of human T47D cells incubated for 72 hrs at 1 uM by CCK8 assay; format: functional; conditions: read-out: GI
Procedure, shortened: (§1)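 CCK8 viability assay on a panel of human cancer cell lines, with an initial screen at fixed concentrations of 1 µM and 10 µM.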

[2] = test system: OVCAR-5; experiment: Growth inhibition of human OVCAR5 cells incubated for 72 hrs at 1 uM by CCK8 assay; format: functional; conditions: OVCAR-5, 72 h, read-out: GI; procedure, shortened: as §1
[3] = test system: SiHa; experiment: Growth inhibition of human SiHa cells incubated for 72 hrs at 1 uM by CCK8 assay; format: functional; conditions: read-out: GI; procedure, shortened: as §1
[4] = test system: OVCAR-5; experiment: Growth inhibition of human OVCAR5 cells incubated for 72 hrs at 10 uM by CCK8 assay; format: functional; conditions: OVCAR-5, 72 h, read-out: GI; procedure, shortened: as §1
[5] = test system: A549; experiment: Growth inhibition of human A549 cells incubated for 72 hrs at 10 uM by CCK8 assay; format: functional; conditions: A549, 72 h, read-out: GI; procedure, shortened: as §1
[6] = test system: NCI-H1299; experiment: Growth inhibition of human H1299 cells incubated for 72 hrs at 1 uM by CCK8 assay; format: functional; conditions: NCI-H1299, 72 h, read-out: GI; procedure, shortened: as §1
[7] = test system: SiHa; experiment: Growth inhibition of human SiHa cells incubated for 72 hrs at 10 uM by CCK8 assay; format: functional; conditions: read-out: GI; procedure, shortened: as §1
[8] = test system: NCI-H1299; experiment: Growth inhibition of human H1299 cells incubated for 72 hrs at 10 uM by CCK8 assay; format: functional; conditions: NCI-H1299, 72 h, read-out: GI; procedure, shortened: as §1
[9] = target: Vascular endothelial growth factor receptor 2 (Homo sapiens, UniProt P35968); experiment: Inhibition of human VEGFR2 at 1 uM by enzymatic radiometric assay
Sequence of Vascular endothelial growth factor receptor 2 (P35968 whole entry): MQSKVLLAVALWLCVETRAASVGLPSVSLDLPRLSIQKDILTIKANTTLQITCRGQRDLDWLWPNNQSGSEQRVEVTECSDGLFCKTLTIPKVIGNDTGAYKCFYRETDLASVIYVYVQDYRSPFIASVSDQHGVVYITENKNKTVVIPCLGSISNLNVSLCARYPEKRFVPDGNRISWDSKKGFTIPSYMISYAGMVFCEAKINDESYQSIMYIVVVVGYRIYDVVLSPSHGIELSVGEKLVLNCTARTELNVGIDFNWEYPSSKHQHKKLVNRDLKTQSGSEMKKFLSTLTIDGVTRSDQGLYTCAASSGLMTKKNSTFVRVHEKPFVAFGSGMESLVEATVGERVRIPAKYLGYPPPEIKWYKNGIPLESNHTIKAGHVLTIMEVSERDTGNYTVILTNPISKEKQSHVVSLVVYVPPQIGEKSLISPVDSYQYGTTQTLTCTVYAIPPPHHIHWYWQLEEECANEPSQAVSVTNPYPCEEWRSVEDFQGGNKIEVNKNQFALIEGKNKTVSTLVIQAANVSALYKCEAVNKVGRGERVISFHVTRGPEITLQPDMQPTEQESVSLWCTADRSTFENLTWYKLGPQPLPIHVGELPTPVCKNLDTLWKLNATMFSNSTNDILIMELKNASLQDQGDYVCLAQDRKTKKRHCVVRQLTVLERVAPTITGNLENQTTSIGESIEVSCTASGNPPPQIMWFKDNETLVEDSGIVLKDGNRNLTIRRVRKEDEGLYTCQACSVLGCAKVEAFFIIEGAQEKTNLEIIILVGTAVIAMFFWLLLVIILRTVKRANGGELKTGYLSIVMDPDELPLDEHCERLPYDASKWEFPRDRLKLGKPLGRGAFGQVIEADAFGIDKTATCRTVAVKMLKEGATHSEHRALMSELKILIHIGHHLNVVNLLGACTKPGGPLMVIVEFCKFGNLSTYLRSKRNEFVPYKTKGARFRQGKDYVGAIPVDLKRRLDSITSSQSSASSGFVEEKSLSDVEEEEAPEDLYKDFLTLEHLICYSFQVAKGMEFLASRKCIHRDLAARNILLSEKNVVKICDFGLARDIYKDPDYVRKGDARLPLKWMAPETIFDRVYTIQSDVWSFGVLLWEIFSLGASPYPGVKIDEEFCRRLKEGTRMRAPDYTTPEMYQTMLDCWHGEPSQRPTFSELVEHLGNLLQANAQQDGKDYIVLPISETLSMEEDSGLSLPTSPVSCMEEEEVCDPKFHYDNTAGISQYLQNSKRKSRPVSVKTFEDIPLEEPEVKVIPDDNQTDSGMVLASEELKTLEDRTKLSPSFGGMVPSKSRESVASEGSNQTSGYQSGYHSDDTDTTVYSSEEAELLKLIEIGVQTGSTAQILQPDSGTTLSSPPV

[10] = target: CDK4/Cyclin D3 (Homo sapiens) (UniProt P11802+P30281); experiment: Inhibition of human CDK4/CyclinD3 at 1 uM by enzymatic radiometric assay; format: protein-complex assay
Procedure, shortened: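 Kinase panel run through the Eurofins KinaseProfiler, with compound at a fixed 1 µM. Values are means of two independent experiments.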

[11] = test system: A549; experiment: Growth inhibition of human A549 cells incubated for 72 hrs at 1 uM by CCK8 assay; format: functional; conditions: A549, 72 h, read-out: GI; procedure, shortened: as §1
[12] = test system: T47D; experiment: Growth inhibition of human T47D cells incubated for 72 hrs at 10 uM by CCK8 assay; format: functional; conditions: read-out: GI; procedure, shortened: as §1
[13] = test system: HeLa; experiment: Growth inhibition of human HeLa cells incubated for 72 hrs at 10 uM by CCK8 assay; format: functional; conditions: read-out: GI; procedure, shortened: as §1
[14] = test system: NCI-H460; experiment: Growth inhibition of human H460 cells incubated for 72 hrs at 1 uM by CCK8 assay; format: functional; conditions: NCI-H460, 72 h, read-out: GI; procedure, shortened: as §1
[15] = test system: HeLa; experiment: Growth inhibition of human HeLa cells incubated for 72 hrs at 1 uM by CCK8 assay; format: functional; conditions: read-out: GI; procedure, shortened: as §1
[16] = test system: NCI-H460; experiment: Growth inhibition of human H460 cells incubated for 72 hrs at 10 uM by CCK8 assay; format: functional; conditions: NCI-H460, 72 h, read-out: GI; procedure, shortened: as §1

Row | SMILES | inhibition [9] | inhibition [10] | inhibition of growth at 1 µM [1] | inhibition of growth at 1 µM [2] | inhibition of growth at 1 µM [3] | inhibition of growth at 10 µM [4] | inhibition of growth at 10 µM [5] | inhibition of growth at 1 µM [6] | inhibition of growth at 10 µM [7] | inhibition of growth at 10 µM [8] | inhibition of growth at 1 µM [11] | inhibition of growth at 10 µM [12] | inhibition of growth at 10 µM [13] | inhibition of growth at 1 µM [14] | inhibition of growth at 1 µM [15] | inhibition of growth at 10 µM [16]
1 | CN(C)C(=O)c1cc2cnc(Nc3ccc(NC(=O)C4(C(=O)Nc5cccc(Br)c5)CC4)cc3)nc2n1C1CCCC1 | 6% | 72% | 29.1% | 0.04% | 13.9% | 89.6% | 92.2% | 46.6% | 92.5% | 77.5% | 20.2% | 94.6% |  |  |  | 
2 | COc1cccc(NC(=O)C2(C(=O)Nc3ccc(Nc4ncc5cc(C(=O)N(C)C)n(C6CCCC6)c5n4)cc3)CC2)c1 | -2% | 66% | 56.3% |  |  |  | 96% |  |  |  | 77.2% | 93.5% |  |  |  | 
3 | CN(C)C(=O)c1cc2cnc(Nc3ccc(NC(=O)C4(C(=O)Nc5cccc(O)c5)CC4)cc3)nc2n1C1CCCC1 | 24% | 94% | 80.7% | 58.5% | -19.8% | 86% |  | 77.5% | 75.7% | 78.5% |  | 83.7% | 96.6% | 75.5% | 57% | 94.9%
4 | CN(C)C(=O)c1cc2cnc(Nc3ccc(N4CCN(C(=O)C5(C(=O)Nc6ccc(F)cc6)CC5)CC4)cn3)nc2n1C1CCCC1 | -8% | 97% |  |  |  |  |  |  |  |  |  |  |  |  |  | 
5 | Cc1cccc(NC(=O)C2(C(=O)Nc3ccc(Nc4ncc5cc(C(=O)N(C)C)n(C6CCCC6)c5n4)cc3)CC2)c1 | 5% | 66% | 45.7% |  |  |  | 86.1% |  |  |  | 35.2% | 95.3% |  |  |  | 
6 | CN(C)C(=O)c1cc2cnc(Nc3ccc(NC(=O)C4(C(=O)Nc5ccccc5F)CC4)cc3)nc2n1C1CCCC1 | -2% | 75% | 85.2% | 58% | 63.4% | 82.6% | 88.6% | 70.2% | 103% | 89.6% | 79.1% | 97.8% |  | 28.2% |  | 93.1%
7 | CN(C)C(=O)c1cc2cnc(Nc3ccc(NC(=O)C4(C(=O)Nc5ccc(F)cc5)CC4)cn3)nc2n1C1CCCC1 | -3% | 85% |  |  |  |  |  |  |  |  |  |  |  |  |  | 
8 | CN(C)C(=O)c1cc2cnc(Nc3ccc(N)cn3)nc2n1C1CCCC1 |  |  | 18.8% | 12.3% | -21.2% | 68% |  | 60.1% | 61.5% | 82.1% |  | 61.1% | 68.7% | -0.6% | 3.7% | 62%
9 | CN(C)C(=O)c1cc2cnc(Nc3ccc(NC(=O)C4(C(=O)Nc5cccc(C#N)c5)CC4)cc3)nc2n1C1CCCC1 | 29% | 53% |  |  |  |  | 73.6% |  |  |  | 70.8% |  |  |  |  | 
10 | CN(C)C(=O)c1cc2cnc(Nc3ccc(NC(=O)C4(C(=O)Nc5ccccc5)CC4)cc3)nc2n1C1CCCC1 | 8% | 82% | 52.8% | 52.1% | 58% | 77.1% | 88.8% | 71.2% | 106% | 90.5% | 75% | 93.9% |  | 42.4% |  | 95.9%
11 | CN(C)C(=O)c1cc2cnc(Nc3ccc(NC(=O)C4(C(=O)Nc5cccc(F)c5)CC4)cc3)nc2n1C1CCCC1 | 7% | 61% | -3.2% | 26.3% | 29.7% | 85.6% | 91.8% | 64.2% | 107% | 87% | 33.2% | -0.4% |  | 45.1% |  | 98.8%
12 | CN(C)C(=O)c1cc2cnc(Nc3ccc(NC(=O)C4(C(=O)Nc5ccc(F)cc5)CC4)cc3F)nc2n1C1CCCC1 | 33% | 87% | 6.3% | -0.9% | 6.6% | 33% |  | 52.3% | 44.4% | 82.6% |  | 67.9% | 49.5% | 11.9% | 6.2% | 53%
13 | CN(C)C(=O)c1cc2cnc(Nc3ccc(NC(=O)C4(C(=O)Nc5cccc(C(F)(F)F)c5)CC4)cc3)nc2n1C1CCCC1 | -10% | 26% | 9.7% |  |  |  | 89.2% |  |  |  | 15.7% | 92.7% |  |  |  | 
14 | COC(=O)c1cccc(NC(=O)C2(C(=O)Nc3ccc(Nc4ncc5cc(C(=O)N(C)C)n(C6CCCC6)c5n4)cc3)CC2)c1 | -7% | 76% |  |  |  |  | 91% |  |  |  | 10.5% |  |  |  |  | 

Second part, led by results:

Row | inhibition [9] | inhibition [10] | SMILES | inhibition of growth at 1 µM [1] | inhibition of growth at 1 µM [2] | inhibition of growth at 1 µM [3] | inhibition of growth at 10 µM [4] | inhibition of growth at 10 µM [5] | inhibition of growth at 1 µM [6] | inhibition of growth at 10 µM [7] | inhibition of growth at 10 µM [8] | inhibition of growth at 1 µM [11] | inhibition of growth at 10 µM [12] | inhibition of growth at 10 µM [13] | inhibition of growth at 1 µM [14] | inhibition of growth at 1 µM [15] | inhibition of growth at 10 µM [16]
15 | 9% | 62% | Cc1ccc(NC(=O)C2(C(=O)Nc3ccc(Nc4ncc5cc(C(=O)N(C)C)n(C6CCCC6)c5n4)cc3)CC2)cc1 | 47.9% |  | 37% | 80.6% | 90.6% |  | 104% | 84.5% | 40.2% | 99.6% |  |  |  | 
16 | 21% | 84% | CN(C)C(=O)c1cc2cnc(Nc3ccc(NC(=O)C4(C(=O)Nc5ccc(C#N)cc5)CC4)cc3)nc2n1C1CCCC1 |  |  |  |  | 95% |  |  |  | 86.1% |  |  |  |  | 
17 | 15% | 44% | CN(C)C(=O)c1cc2cnc(Nc3ccc(NC(=O)C4(C(=O)Nc5cccc(Cl)c5)CC4)cc3)nc2n1C1CCCC1 | 39.3% | 15.5% | 16.2% | 88.1% | 90.7% | 47.9% | 97.3% | 84.1% | 8.3% | 92.6% |  | 44% |  | 101%
18 | 5% | 65% | CN(C)C(=O)c1cc2cnc(Nc3ccc(NC(=O)C4(C(=O)Nc5ccc(Cl)cc5)CC4)cc3)nc2n1C1CCCC1 | 22.8% | 8.1% | -0.8% | 85.3% | 100% | 52.2% |  | 88.6% | 24.7% | 95% |  | 21.3% |  | 95.7%
19 | 19% | 77% | COc1ccc(NC(=O)C2(C(=O)Nc3ccc(Nc4ncc5cc(C(=O)N(C)C)n(C6CCCC6)c5n4)cc3)CC2)cc1 | 76.4% |  |  |  | 78.5% |  |  |  | 74.4% | 96.1% |  |  |  | 
20 | 26% | 48% | CN(C)C(=O)c1cc2cnc(Nc3ccc(NC(=O)C4(C(=O)Nc5ccc(Br)cc5)CC4)cc3)nc2n1C1CCCC1 | 21.1% | 13.7% | 23.2% | 87.8% | 90.3% | 27.6% | 98.8% | 76.9% | -6.6% | 94.3% |  | 31.5% |  | 96.4%
21 | 1% | 32% | CN(C)C(=O)c1cc2cnc(Nc3ccc(NC(=O)C4(C(=O)Nc5ccc(C(F)(F)F)cc5)CC4)cc3)nc2n1C1CCCC1 | 29.6% |  |  |  | 87.9% |  |  |  | -25.3% | 94.9% |  |  |  | 
22 | 2% | 77% | COC(=O)c1ccc(NC(=O)C2(C(=O)Nc3ccc(Nc4ncc5cc(C(=O)N(C)C)n(C6CCCC6)c5n4)cc3)CC2)cc1 |  |  |  |  | 92% |  |  |  | 77.1% |  |  |  |  | 

From ChEMBL document CHEMBL4052710 (Bioorg Med Chem Lett, 2017)
